For one series, the system named is HepG2. In words: Cytotoxicity against human HepG2 cells after 48 hrs by MTT assay. Conditions: HepG2, 48 h. The format is cell-based. (Tetrazolium assays rely on reduction of a dye to a coloured formazan, in cell work by metabolically active cells.)
Series [1] relates to Plasmodium falciparum. As to the kind of experiment: Antimalarial activity against chloroquine-resistant Plasmodium falciparum W2 after 48 hrs by [3H]hypoxanthine incorporation assay. The format is functional, organism-based. Summed up:
(§1)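 P. falciparum D6 (Sierra I/UNC clone), W2 (Indochina I clone), TM91C235 (South-East Asian clone) cultured with compound; growth inhibition by [3H]hypoxanthine incorporation (modified Desjardins/Milhous method). Chloroquine, mefloquine, artemisinin as positive controls. IC50 in nM; technical triplicates, curve fits R2 0.96–1.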

Series [2] can be described thus: Selectivity index, ratio of IC50 for human HepG2 cells to IC50 for chloroquine susceptible Plasmodium falciparum D6. The format is toxicity, cell-based. As to conditions: read-out: Ratio IC50.
The test system of series [3] is Plasmodium falciparum. As to the kind of experiment: Antimalarial activity against mutidrug resistant Plasmodium falciparum TM91C235 after 48 hrs by [3H]hypoxanthine incorporation assay. In kind it is functional, organism-based. A digest of the protocol: as §1
In series [4] the test system is Plasmodium falciparum. In words: Antimalarial activity against chloroquine-susceptible Plasmodium falciparum D6 after 48 hrs by [3H]hypoxanthine incorporation assay. In kind it is functional, organism-based. A digest of the protocol:
as §1

A short description of series [5]: Half life in human liver microsomes at 1 uM by LC-MS/MS analysis. In kind it is ADME.
Series [6] is described as follows: Half life in mouse liver microsomes at 1 uM by LC-MS/MS analysis. The format is ADME.
Another series concerns Mus musculus. In words: Toxicity in Plasmodium berghei ANKA infected C57Bl6 mouse at 160 mg/kg/day, po administered for 3 days measured 2 times a day for 31 days. As to conditions: in vivo, 744 h. The format is organism-based.
Series [7] has as its system Plasmodium berghei. In words: Antimalarial activity against Plasmodium berghei ANKA infected in C57Bl6 mouse at 160 mg/kg/day, po measured on day 3 to 5 by Thompson test. In kind it is functional.
Series [8] relates to Plasmodium berghei. As to the kind of experiment: Antimalarial activity against Plasmodium berghei ANKA infected in C57Bl6 mouse at 80 mg/kg/day, po measured on day 3 to 5 by Thompson test. In kind it is functional.
The subject of series [9] is Plasmodium berghei. In words: Antimalarial activity against sporozoite stage of Plasmodium berghei infected in human Huh7 cells assessed as remaining parasite infection at 5 uM pre-incubated for 24 hrs followed by parasite infection measured after 48 hrs by bioluminescence assay. As to conditions: Huh-7.
Series [10] relates to Plasmodium berghei. As to the kind of experiment: Antimalarial activity against sporozoite stage of Plasmodium berghei infected in human Huh7 cells assessed as inhibition of parasite infection pre-incubated for 24 hrs followed by parasite infection measured after 48 hrs by bioluminescence assay. In kind it is functional, organism-based. Conditions: Huh-7.

17 compounds from ChEMBL document CHEMBL3758104, “Reinvestigating Old Pharmacophores: Are 4-Aminoquinolines and Tetraoxanes Potential Two-Stage Antimalarials?” (J Med Chem, 2016) can be followed below.

A value given as a limit tells only on which side of the number the result lay.

On to `CC(CCCNCCC12CC3CC(CC(C3)C1)C2)Nc1ccnc2ccccc12` (configuration not stated), for which the IC50 in the series on HepG2 was determined as 1590 nM; in the series with Plasmodium falciparum [1] it was 393 nM; in the series with Plasmodium falciparum [3] it was 286 nM; with Plasmodium falciparum [4], 12 nM. In addition, in series [2], the selectivity ratio is 133.
As to `CC(CCCNCC12CC3CC(CC(C3)C1)C2)Nc1ccnc2cc(Cl)ccc12` (configuration not stated), the IC50 in the series on HepG2 was determined as 24300 nM; in the series on Plasmodium falciparum [1], 22 nM; in the series on Plasmodium falciparum [3], 23 nM; with Plasmodium falciparum [4], 21 nM. The half-life at 1 µM was found to be 49 min in series [5] and 57 min in [6]. For the same compound, the selectivity ratio in [2] was found to be 1160.
As to `CCN(CC)CCCNc1c(F)cnc2cc(Cl)ccc12`, the Activity result in the series with Mus musculus is listed as “Non-toxic”. In addition, the MST with Plasmodium berghei [7] is 14.6 days.
In the case of `CC(CCNCCC12CC3CC(CC(C3)C1)C2)Nc1ccnc2ccccc12` (configuration not stated), the IC50 turned out to be 1590 nM with HepG2, 126 nM in the series on Plasmodium falciparum [1], 102 nM in the series on Plasmodium falciparum [3] and 7 nM in the series on Plasmodium falciparum [4]. Also, the selectivity ratio in series [2] was 227.
Turning to `Fc1ccc2scc(CNCCCCNc3ccnc4cc(Cl)ccc34)c2c1`, in the series on Mus musculus, the Activity result is “Non-toxic”. Also, the values for the MST in the series with Plasmodium berghei [8] and with Plasmodium berghei [7] were 30.2 days and 30 days, respectively.
Consider `CC(CCCNc1ccnc2cc(Cl)ccc12)NCC12CC3CC(CC(C3)C1)C2` (configuration not stated), for which the IC50 in the series on HepG2 is 1610 nM; with Plasmodium falciparum [1] it was 282 nM; with Plasmodium falciparum [3] it was 165 nM; in the series on Plasmodium falciparum [4] it was 51 nM. Further, the selectivity ratio in series [2] was 32.
Consider `CC(CCNCCC12CC3CC(CC(C3)C1)C2)Nc1c(F)cnc2ccccc12` (configuration not stated), for which the IC50 in the series on Plasmodium falciparum [1] amounted to 394 nM; in the series with Plasmodium falciparum [3], 546 nM; in the series on Plasmodium falciparum [4] it was 154 nM. In addition, the selectivity ratio in [2] stood at 3.
Turning to `CC(CCNCCC12CC3CC(CC(C3)C1)C2)Nc1c(F)cnc2cc(Cl)ccc12` (configuration not stated), the IC50 amounted to 3210 nM with HepG2; 203 nM in the series on Plasmodium falciparum [1]; 1000 nM with Plasmodium berghei [10]; 171 nM in the series on Plasmodium falciparum [3]; 143 nM in the series with Plasmodium falciparum [4]. For the same compound, the % infection at 5 µM with Plasmodium berghei [9] is 3%. The selectivity ratio in [2] was 22.
Compound `O[C@@H](c1cc(C(F)(F)F)nc2c(C(F)(F)F)cccc12)[C@H]1CCCCN1` [(S,R)-MEFLOQUINE] gave an IC50 with Plasmodium falciparum [1] of 5 nM.
Take `CCN(CC)CCCNc1nc2cc(Cl)ccc2cc1F`: the Activity entry with Mus musculus is “Non-toxic”. This compound also showed an MST in the series on Plasmodium berghei [7] of 20.2 days.
For `CC(CCCNCCC12CC3CC(CC(C3)C1)C2)Nc1c(F)cnc2cc(Cl)ccc12` (configuration not stated), the IC50 with HepG2 turned out to be 2610 nM; in the series with Plasmodium falciparum [1], 547 nM; in the series on Plasmodium falciparum [3], 590 nM; in the series on Plasmodium falciparum [4] it was 288 nM. The selectivity ratio in [2] was determined as 9.
Regarding `CC(CCCNCC12CC3CC(CC(C3)C1)C2)Nc1c(F)cnc2cc(Cl)ccc12` (configuration not stated), the IC50 with HepG2 was 3550 nM; in the series with Plasmodium falciparum [1] it was 488 nM; in the series with Plasmodium falciparum [3], 342 nM; in the series with Plasmodium falciparum [4], 198 nM. For the same compound, in series [2], the selectivity ratio came out at 18.
For `CC(NCCCCNc1ccnc2cc(Cl)ccc12)C12CC3CC(CC(C3)C1)C2` (configuration not stated), the IC50 with HepG2 stood at 3090 nM; in the series with Plasmodium falciparum [1], 25 nM; in the series on Plasmodium falciparum [3], 19 nM; in the series on Plasmodium falciparum [4], 7 nM. Also, in [2], the selectivity ratio was determined as 441.
Taken in the same sequence, the figures for `CC(CCCNc1ccnc2cc(Cl)ccc12)NCCC12CC3CC(CC(C3)C1)C2` (configuration not stated) were 2600 nM, 81 nM, 47 nM, 9 nM and 289.
As for `CC(CCNCC12CC3CC(CC(C3)C1)C2)Nc1nc2cc(Cl)ccc2cc1F` (configuration not stated), the % infection at 5 µM in the series on Plasmodium berghei [9] was determined as 2%. Further, the IC50 in the series on Plasmodium berghei [10] was determined as 1000 nM.
As for `COC(=O)CCC(C)[C@H]1CC[C@H]2[C@@H]3[C@H](OC(C)=O)C[C@@H]4CC5(CC[C@]4(C)[C@H]3C[C@H](OC(C)=O)[C@]12C)OOC1(CCCCC1)OO5` (some centres not stated), the % infection at 5 µM in the series with Plasmodium berghei [9] amounted to 31%. In addition, the IC50 with Plasmodium berghei [10] is < 1000 nM.
Consider `Fc1ccc2c(CNCCCNc3ccnc4cc(Cl)ccc34)csc2c1`, for which the Activity entry in the series on Mus musculus is on record as “Non-toxic”. Also, in the series on Plasmodium berghei [7], the MST is 26.4 days.

Usually IC50 stands for the concentration needed to halve the response being measured. By half-life is commonly meant how long it takes for the measured level to halve.
